Experimental data gathered from unrelated publications.
Compare with care: the assays were run in different laboratories.
Matrix: plasma
Route: oral

| SMILES | host | dose | notes | Vd/F |
| --- | --- | --- | --- | --- |
| N#CN1C[C@H](n2nc(-c3ccc(Oc4ccc(Cl)cn4)cc3)c(C(N)=O)c2N)CCC12CC2 | human | 600 mg | fed | 1230 L |
| CCOc1cc([C@@H](CS(C)(=O)=O)N2C(=O)c3cccc(NC(C)=O)c3C2=O)ccc1OC | human | 30 mg | single dose, healthy volunteers | 141 L |
| COc1cc(C(=O)NC2CCN(C)CC2)c(F)cc1Nc1ncc(C(F)(F)F)c(Oc2cccc3c2C(=O)N(C)C3)n1 | human | 100 mg | single dose, patients | 236 L |
| CO[C@H]1CC[C@H](N2C(=O)CNc3ncc(-c4ccc(C(C)(C)O)nc4)nc32)CC1 | human | 60 mg | patients | 236 L |
| c1cnc2ccc(Nc3nc(NC4CC4)c4nc[nH]c4n3)cc2c1 | human | 100 mg/m² | patients | 163 L |
| CCOc1ccc(Cc2cc([C@@H]3O[C@H](CO)[C@@H](O)[C@H](O)[C@H]3O)ccc2Cl)cc1 | human | 10 mg | multiple doses, steady state | 320 L |
| C[C@@]1(c2cc(NC(=O)c3ccc(C#N)cn3)ccc2F)C=CSC(N)=N1 | human | 30 mg | single dose | 276 L |
| Cc1cc(Nc2cc(N3CCN(C)CC3)nc(/C=C/c3ccccc3)n2)n[nH]1 | human | 120 mg/m² | multiple doses, patients | 847 L |
| COc1ccc([C@@H]2CN(C(=O)[C@@H](O)CO)C[C@@]2(C)[C@@H](C)O)cc1OC1CN(c2ccc(C)cn2)C1 | human | 0.1 mg | single dose, healthy volunteers | 23.8 L |
| CCOc1cc2ncc(C#N)c(Nc3ccc(OCc4ccccn4)c(Cl)c3)c2cc1NC(=O)/C=C/[C@H]1CCCN1C | human | 80 mg | single dose | 4110 L |
| C=C(F)C(=O)N1CCN(c2nc(OC[C@@H]3CCCN3C)nc3c2CCN(c2cccc4cccc(Cl)c24)C3)C[C@@H]1CC#N | human | 600 mg | single dose, fasted | 527 L |
| C[C@@H](c1ccc2nccn2c1)n1nnc2ncc(-c3cnn(C)c3)nc21 | human | 200 mg | – | 310 L |
| CC(C)(Sc1ccncc1-c1ccc(C#N)c2ccccc12)C(=O)O | male human | 20 mg | single dose, fed, healthy volunteers | 531 L |
